Reference: ChEMBL document CHEMBL5338764, “Prodrug Strategies for the Development of β-l-5-((E)-2-Bromovinyl)-1-((2S,4S)-2-(hydroxymethyl)-1,3-(dioxolane-4-yl))uracil (l-BHDU) against Varicella Zoster Virus (VZV)” (J Med Chem, 2023)

Experiments:
[1] = Selectivity index, ratio of CC50 for human ARPE-19 cells to EC50 for VZV infected human ARPE-19 cells; type: toxicity; settings: VZV infected ARPE-19 cells, read-out: Selectivity Index
[2] = system: Human alphaherpesvirus 3; test: Antiviral activity against VZV infected human ARPE-19 cells assessed as reduction in viral replication treated for 72 hrs by bioluminescence imaging analysis; type: functional, organism-based; settings: Human alphaherpesvirus 3, ARPE-19, 72 h
[3] = Cytotoxicity against human ARPE-19 cells assessed as reduction in cell viability treated for 72 hrs by neutral red assay; type: toxicity, cell-based
Outline: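 ARPE-19 cells (DMEM, 10% heat-inactivated FBS, penicillin-streptomycin, amphotericin B; used within 30 passages) seeded 3 d, then exposed 72 h to a concentration range, higher than in antiviral runs, under the same conditions. Viability read by neutral red dye uptake; staurosporine as cell-death control. […] DMSO stocks diluted in DMSO and/or medium.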

[4] = Cytotoxicity against HFF cells assessed as reduction in cell viability; type: toxicity, cell-based; settings: human
[5] = system: Human alphaherpesvirus 3; test: Antiviral activity against VZV expressing ORF57-TS mutant infected human ARPE-19 cells assessed as reduction in viral replication treated for 72 hrs by bioluminescence imaging analysis; type: functional, organism-based; settings: Human alphaherpesvirus 3, ARPE-19, 72 h
[6] = system: Human alphaherpesvirus 3; test: Antiviral activity against VZV expressing ORF57-Luc infected human ARPE-19 cells assessed as reduction in viral replication treated for 72 hrs by bioluminescence imaging analysis; type: functional, organism-based; settings: Human alphaherpesvirus 3, ARPE-19, 72 h
[7] = system: Human alphaherpesvirus 3; test: Antiviral activity against VZV expressing ORF57-TK mutant infected human ARPE-19 cells assessed as reduction in viral replication treated for 72 hrs by bioluminescence imaging analysis; type: functional, organism-based; settings: Human alphaherpesvirus 3, ARPE-19, 72 h
[8] = system: Human alphaherpesvirus 3; test: Antiviral activity against VZV expressing ORF57-TKTS mutant infected human ARPE-19 cells assessed as reduction in viral replication treated for 72 hrs by bioluminescence imaging analysis; type: functional, organism-based; settings: Human alphaherpesvirus 3, ARPE-19, 72 h

Row | Structure (SMILES) | selectivity ratio [1] | EC50 [2] | CC50 at 72 h [3] | further results
1 | N[C@@H](Cc1c[nH]c2ccccc12)C(=O)OC[C@H]1OC[C@@H](n2cc(/C=C/Br)c(=O)[nH]c2=O)O1 | > 1550 | – | – | –
2 | O=C(OC[C@H]1OC[C@@H](n2cc(/C=C/Br)c(=O)[nH]c2=O)O1)[C@@H]1CCCN1 | > 1930 | – | – | –
3 | CCCCCCCCCCCCCCCCOCCCOP(=O)(OC[C@H]1OC[C@@H](n2cc(/C=C/Br)c(=O)[nH]c2=O)O1)Oc1ccccc1 (some centres undefined) | 35 | 526 nM | 18500 nM | –
4 | CC(C)[C@H](N)C(=O)OC[C@H]1OC[C@@H](n2cc(/C=C/Br)c(=O)[nH]c2=O)O1 | > 709 | – | – | –
5 | CC(C)(N)C(=O)OC[C@H]1OC[C@@H](n2cc(/C=C/Br)c(=O)[nH]c2=O)O1 | > 2600 | – | – | –
6 | CC(C)[C@@H](N)C(=O)OC[C@H]1OC[C@@H](n2cc(/C=C/Br)c(=O)[nH]c2=O)O1 | > 3320 | – | – | CC50 [4]: > 200000 nM
7 | CC(C)C(=O)OCOP(=O)(OCOC(=O)C(C)C)OC[C@H]1OC[C@@H](n2cc(/C=C/Br)c(=O)[nH]c2=O)O1 | > 2920 | 34 nM | > 100000 nM | EC50 [5]: 8 nM; EC50 [6]: 40 nM; EC50 [7]: > 2000 nM; EC50 [8]: > 2000 nM
8 | N[C@@H](Cc1ccc(O)cc1)C(=O)OC[C@H]1OC[C@@H](n2cc(/C=C/Br)c(=O)[nH]c2=O)O1 | > 826 | – | – | –
9 | CCCCCCCCCCCCCCCCCCOCCOP(=O)(OC[C@H]1OC[C@@H](n2cc(/C=C/Br)c(=O)[nH]c2=O)O1)Oc1ccccc1 (some centres undefined) | 339 | 100 nM | 33900 nM | EC50 [5]: 1 nM; EC50 [6]: 820 nM; EC50 [7]: > 2000 nM; EC50 [8]: > 2000 nM
